For orientation: MIC means the lowest concentration that inhibits growth of the organism. Lower therefore signals inhibition by little substance.

Values after ≈ are worked out from the molar mass of the structure shown. Active and inactive are the calls of the source. The calls are words filed in the database; no cut-off is given here. A value given as a limit tells only on which side of the number the result lay.

The subject of assay [1] is Mus musculus. The experiment in a line: Survival of Staphylococcus aureus Smith infected BALB/c mouse assessed as septicemia protection at 38 mg/kg, sc administered at 1 hr and 3 hrs postinfection after 2 weeks. It is filed as functional, organism-based. Further details: dose 38 mg/kg. In a few lines:
(§1)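 Female Balb/c mice (16-18 g), acclimated one week, 10 per group. Infection IP with 0.5 mL of 10^6 S. aureus (mouse-passaged Smith strain) in 10% hog gastric mucin. Compound dissolved in water, given subcutaneously in 0.5 mL at 1 h and 3 h post-infection as serial 2-fold dilutions from 75 to 0.125 mg/kg. Amikacin and neomycin served as control groups. Moribund mice counted per group; observation over two weeks.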

For assay [2], the system named is Mus musculus. The experiment in a line: Survival of Staphylococcus aureus Smith infected BALB/c mouse assessed as septicemia protection at 1.2 mg/kg, sc administered at 1 hr and 3 hrs postinfection after 2 weeks. It is filed as functional, organism-based. Further details: dose 1.2 mg/kg. In a few lines:
as §1

In assay [3] the test system is Mus musculus. The experiment in a line: Survival of Staphylococcus aureus Smith infected BALB/c mouse assessed as septicemia protection at 19 mg/kg, sc administered at 1 hr and 3 hrs postinfection after 2 weeks. In kind it is functional, organism-based. More on the design: dose 19 mg/kg. The gist of the method: as §1
Assay [4] concerns Staphylococcus aureus. The experiment in a line: Antimicrobial activity against Staphylococcus aureus ATCC 13709 after 20 to 24 hrs. In kind it is functional. The gist of the method:
(§2)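 Broth microdilution in duplicate; compound in 2.5% DMSO in water, overnight culture added to a final inoculum of about 10^2-10^3 CFU/well. Growth read as A595 after 20-24 h at 37°C, relative to a no-compound well. MIC reported as a range: complete inhibition at the higher concentration, viable cells at the lower. Ampicillin and tetracycline are the positive controls.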

For assay [5], the system named is Mus musculus. The experiment in a line: Survival of Staphylococcus aureus Smith infected BALB/c mouse assessed as septicemia protection at 4.7 mg/kg, sc administered at 1 hr and 3 hrs postinfection after 2 weeks. In kind it is functional, organism-based. Further details: dose 4.7 mg/kg. The gist of the method: as §1
The subject of another assay is Escherichia coli. The experiment in a line: Antimicrobial activity against Escherichia coli ATCC 25922 after 20 to 24 hrs. In kind it is functional. In a few lines:
as §2

Assay [6] concerns Staphylococcus aureus. As to the kind of experiment: Septicemia protection in Staphylococcus aureus Smith infected sc dosed BALB/c mouse after 2 weeks. It is filed as functional. The note with it: 336 h. The gist of the method: as §1
The subject of assay [7] is Mus musculus. As to the kind of experiment: Survival of Staphylococcus aureus Smith infected BALB/c mouse assessed as septicemia protection at 0.50 mg/kg, sc administered at 1 hr and 3 hrs postinfection after 2 weeks. It is filed as functional, organism-based. Further details: dose 0.5 mg/kg. In a few lines: as §1
Assay [8] concerns Mus musculus. The experiment in a line: Survival of Staphylococcus aureus Smith infected BALB/c mouse assessed as septicemia protection at 2.3 mg/kg, sc administered at 1 hr and 3 hrs postinfection after 2 weeks. In kind it is functional, organism-based. Further details: dose 2.3 mg/kg. The gist of the method:
as §1

The subject of assay [9] is Mus musculus. As to the kind of experiment: Survival of Staphylococcus aureus Smith infected BALB/c mouse assessed as septicemia protection at 75 mg/kg, sc administered at 1 hr and 3 hrs postinfection after 2 weeks. Further details: dose 75 mg/kg. It is filed as functional, organism-based. In a few lines: as §1
The subject of assay [10] is Mus musculus. The experiment in a line: Survival of Staphylococcus aureus Smith infected BALB/c mouse assessed as septicemia protection at 9.4 mg/kg, sc administered at 1 hr and 3 hrs postinfection after 2 weeks. More on the design: dose 9.4 mg/kg. In kind it is functional, organism-based. In a few lines: as §1

In the case of `NC[C@@H]1O[C@H](O[C@H]2[C@@H](OCCNCCc3ccccc3)[C@H](O[C@@H]3[C@@H](O)[C@H](N)C[C@H](N)[C@H]3O[C@H]3O[C@H](CO)[C@@H](O)[C@H](O)[C@H]3N)O[C@@H]2CO)[C@H](N)[C@@H](O)[C@@H]1O`, the result in the assay with Mus musculus [1], with Mus musculus [2], with Mus musculus [3], in the assay with Mus musculus [5] and in the assay with Mus musculus [7] was Active. Moreover, the values for the MIC against Staphylococcus aureus [4] and against Escherichia coli were 0.3 mg/L (≈ 0.393 µM) and 3 mg/L (≈ 3.93 µM), respectively. Further, the ED90 in the assay on Staphylococcus aureus [6] amounted to 0.25 mg/kg.

Take `N[C@H]1[C@@H](O[C@H]2[C@H](O[C@@H]3O[C@H](CO)[C@@H](O)[C@H]3OCCNCCc3ccccc3)[C@@H](O)[C@H](N)C[C@@H]2N)O[C@H](CO)[C@@H](O)[C@@H]1O`: the MIC with Staphylococcus aureus [4] is 12 mg/L (≈ 19.9 µM); against Escherichia coli, above 100 mg/L.

As for `NC[C@@H]1O[C@H](O[C@H]2[C@@H](OCCNCCCCc3ccccc3)[C@H](O[C@@H]3[C@@H](O)[C@H](N)C[C@H](N)[C@H]3O[C@H]3O[C@H](CO)[C@@H](O)[C@H](O)[C@H]3N)O[C@@H]2CO)[C@H](N)[C@@H](O)[C@@H]1O`, the MIC against Staphylococcus aureus [4] is 3 mg/L (≈ 3.79 µM); in the assay with Escherichia coli, 10 mg/L (≈ 12.6 µM).

`NC[C@@H]1O[C@H](O[C@H]2[C@@H](OCCOCCCc3ccccc3)[C@H](O[C@@H]3[C@@H](O)[C@H](N)C[C@H](N)[C@H]3O[C@H]3O[C@H](CO)[C@@H](O)[C@H](O)[C@H]3N)O[C@@H]2CO)[C@H](N)[C@@H](O)[C@@H]1O`: the MIC in the assay on Staphylococcus aureus [4] came to 5 mg/L (≈ 6.43 µM); in the assay with Escherichia coli, 20 mg/L (≈ 25.7 µM).

For `NC[C@@H]1O[C@H](O[C@H]2[C@@H](OCCCc3ccccc3)[C@H](O[C@@H]3[C@@H](O)[C@H](N)C[C@H](N)[C@H]3O[C@H]3O[C@H](CO)[C@@H](O)[C@H](O)[C@H]3N)O[C@@H]2CO)[C@H](N)[C@@H](O)[C@@H]1O`, the figures for the MIC in the assay on Staphylococcus aureus [4] and in the assay with Escherichia coli were 3 mg/L (≈ 4.09 µM) and 20 mg/L (≈ 27.3 µM), respectively.

Turning to `NC[C@@H]1O[C@H](O[C@H]2[C@@H](OCCNCCc3ccc(-c4ccccc4)cc3)[C@H](O[C@@H]3[C@@H](O)[C@H](N)C[C@H](N)[C@H]3O[C@H]3O[C@H](CO)[C@@H](O)[C@H](O)[C@H]3N)O[C@@H]2CO)[C@H](N)[C@@H](O)[C@@H]1O`, the MIC is 5 mg/L (≈ 5.96 µM) against Staphylococcus aureus [4] and 20 mg/L (≈ 23.8 µM) against Escherichia coli.

As for `NC[C@@H]1O[C@H](O[C@H]2[C@@H](OCCNCc3cccnc3)[C@H](O[C@@H]3[C@@H](O)[C@H](N)C[C@H](N)[C@H]3O[C@H]3O[C@H](CO)[C@@H](O)[C@H](O)[C@H]3N)O[C@@H]2CO)[C@H](N)[C@@H](O)[C@@H]1O`, the outcome in the assay on Mus musculus [1], in the assay on Mus musculus [8], in the assay on Mus musculus [9], in the assay on Mus musculus [2], in the assay with Mus musculus [3] and with Mus musculus [10] was Active. In addition, in the assay with Mus musculus [5], the result was Active. In addition, the MIC against Staphylococcus aureus [4] was below 1.5 mg/L; in the assay with Escherichia coli, 12 mg/L (≈ 16 µM).

For `NC[C@@H]1O[C@H](O[C@H]2[C@@H](OCCNC3C4CC5CC3CC(C4)C5O)[C@H](O[C@@H]3[C@@H](O)[C@H](N)C[C@H](N)[C@H]3O[C@H]3O[C@H](CO)[C@@H](O)[C@H](O)[C@H]3N)O[C@@H]2CO)[C@H](N)[C@@H](O)[C@@H]1O` (stereo not given in full), the MIC against Staphylococcus aureus [4] amounted to 1 mg/L (≈ 1.24 µM); in the assay on Escherichia coli, 20 mg/L (≈ 24.7 µM).

In the case of `NC[C@@H]1O[C@H](O[C@H]2[C@@H](OCCNC3CCNCC3)[C@H](O[C@H]3C(O[C@H]4O[C@H](CO)[C@@H](O)[C@H](O)[C@H]4N)[C@@H](N)C[C@@H](N)[C@@H]3O)O[C@@H]2CO)[C@H](N)[C@@H](O)[C@@H]1O` (stereo not given in full), the minimal inhibitory concentration (MIC) against Staphylococcus aureus [4] came to 2 mg/L (≈ 2.7 µM); with Escherichia coli, 25 mg/L (≈ 33.7 µM).

Take `NC[C@@H]1O[C@H](O[C@H]2[C@@H](OCCNCc3nc4ccccc4[nH]3)[C@H](O[C@@H]3[C@@H](O)[C@H](N)C[C@H](N)[C@H]3O[C@H]3O[C@H](CO)[C@@H](O)[C@H](O)[C@H]3N)O[C@@H]2CO)[C@H](N)[C@@H](O)[C@@H]1O`: the MIC in the assay with Staphylococcus aureus [4] and against Escherichia coli was above 100 mg/L each time.

Turning to `NCCNCCO[C@H]1[C@H](O[C@@H]2[C@@H](O)[C@H](N)C[C@H](N)[C@H]2O[C@H]2O[C@H](CO)[C@@H](O)[C@H](O)[C@H]2N)O[C@H](CO)[C@H]1O[C@H]1O[C@@H](CN)[C@@H](O)[C@H](O)[C@H]1N`, the MIC with Staphylococcus aureus [4] was 2 mg/L (≈ 2.85 µM); with Escherichia coli, 6 mg/L (≈ 8.55 µM).

Consider `NC[C@@H]1O[C@H](O[C@H]2[C@@H](OCCNc3cccc(O)c3)[C@H](O[C@@H]3[C@@H](O)[C@H](N)C[C@H](N)[C@H]3O[C@H]3O[C@H](CO)[C@@H](O)[C@H](O)[C@H]3N)O[C@@H]2CO)[C@H](N)[C@@H](O)[C@@H]1O`, for which the values for the MIC in the assay with Staphylococcus aureus [4] and in the assay with Escherichia coli were 2 mg/L (≈ 2.66 µM) and 12 mg/L (≈ 16 µM), respectively.

Turning to `NC[C@@H]1O[C@H](O[C@H]2[C@@H](OCCNCC3CCCNC3)[C@H](O[C@@H]3[C@@H](O)[C@H](N)C[C@H](N)[C@H]3O[C@H]3O[C@H](CO)[C@@H](O)[C@H](O)[C@H]3N)O[C@@H]2CO)[C@H](N)[C@@H](O)[C@@H]1O` (stereo not given in full), the MIC was determined as 3 mg/L (≈ 3.97 µM) against Staphylococcus aureus [4] and 1.5 mg/L (≈ 1.98 µM) in the assay with Escherichia coli.

Take `COc1ccc(CCNCCO[C@H]2[C@H](O[C@@H]3[C@@H](O)[C@H](N)C[C@H](N)[C@H]3O[C@H]3O[C@H](CO)[C@@H](O)[C@H](O)[C@H]3N)O[C@H](CO)[C@H]2O[C@H]2O[C@@H](CN)[C@@H](O)[C@H](O)[C@H]2N)cc1`: the MIC with Staphylococcus aureus [4] is below 0.6 mg/L; against Escherichia coli it was 5 mg/L (≈ 6.31 µM).

As for `NC[C@@H]1O[C@H](O[C@H]2[C@@H](OCCNc3ccccc3)[C@H](O[C@@H]3[C@@H](O)[C@H](N)C[C@H](N)[C@H]3O[C@H]3O[C@H](CO)[C@@H](O)[C@H](O)[C@H]3N)O[C@@H]2CO)[C@H](N)[C@@H](O)[C@@H]1O`, the MIC with Staphylococcus aureus [4] worked out at 6 mg/L (≈ 8.17 µM); in the assay on Escherichia coli it was 50 mg/L (≈ 68 µM).

Take `CC(=O)N(CCO[C@H]1[C@H](O[C@@H]2[C@@H](O)[C@H](N)C[C@H](N)[C@H]2O[C@H]2O[C@H](CO)[C@@H](O)[C@H](O)[C@H]2N)O[C@H](CO)[C@H]1O[C@H]1O[C@@H](CN)[C@@H](O)[C@H](O)[C@H]1N)CCc1ccccc1`: the MIC against Staphylococcus aureus [4] stood at 1 mg/L (≈ 1.24 µM); in the assay on Escherichia coli, 10 mg/L (≈ 12.4 µM).

The values above are taken from ChEMBL document CHEMBL1139884, “Structure-based design, synthesis, and A-site rRNA cocrystal complexes of functionally novel aminoglycoside antibiotics: C2" ether analogues of paromomycin” (2007).
